20 compounds from ChEMBL document CHEMBL1153100, “Synthesis and in vivo evaluation of 3-substituted gababutins” (Bioorg Med Chem Lett, 2010) can be followed below.

Activity calls are given as the source filed them. The calls are words filed in the database; no cut-off is given here.

Assay [1] has as its target Voltage-dependent calcium channel alpha2delta subunit (Sus scrofa, UniProt O77773). Briefly: Displacement of [3H]gabapentin from calcium channel alpha2delta in pig cerebral cortex membrane after 30 mins. The class given is cell membranes. (In general: Displacement assays read how much labelled ligand stays bound in the presence of the test substance.)
Assay [2] has as its system Rattus norvegicus. Briefly: Antihyperalgesic effect in carrageenan-induced rat inflammatory pain model assessed as reversal of hyperalgesia at 30 mg/kg, po. The class given is functional, organism-based. Further details: dose 30 mg/kg. The method in brief:
(§1)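 Rats received intraplantar carrageenan in the paw, and thermal hyperalgesia was allowed to form over 2 h, to a paw-withdrawal latency of 2.5 s. Test compound was then given orally. Reversal of hyperalgesia was read as the time to paw withdrawal.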

The test system of assay [3] is Rattus norvegicus. As to the kind of experiment: Analgesic activity in po dosed rat assessed as increase in number shocks received for 10 mins. The class given is functional. The note with it: read-out: MED. The method in brief:
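Vogel conflict model: rats were dosed orally at different doses, then placed in a cage with a drinking tube that delivered a shock at each drink. The mean number of shocks per rat was counted over 10 min. The minimum effective dose was taken from significance versus vehicle (P <0.05).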

Assay [4] relates to Rattus norvegicus. Briefly: Antihyperalgesic effect in carrageenan-induced rat inflammatory pain model assessed as reversal of hyperalgesia at 1 to 30 mg/kg, po. The assay is classed as functional, organism-based. An outline of the steps:
as §1

Assay [5] concerns Rattus norvegicus. As to the kind of experiment: Antihyperalgesic effect in carrageenan-induced intrathecal dosed rat inflammatory pain model assessed as reversal of hyperalgesia. The assay is classed as functional, organism-based.

Chain of Voltage-dependent calcium channel alpha2delta subunit (O77773 whole entry): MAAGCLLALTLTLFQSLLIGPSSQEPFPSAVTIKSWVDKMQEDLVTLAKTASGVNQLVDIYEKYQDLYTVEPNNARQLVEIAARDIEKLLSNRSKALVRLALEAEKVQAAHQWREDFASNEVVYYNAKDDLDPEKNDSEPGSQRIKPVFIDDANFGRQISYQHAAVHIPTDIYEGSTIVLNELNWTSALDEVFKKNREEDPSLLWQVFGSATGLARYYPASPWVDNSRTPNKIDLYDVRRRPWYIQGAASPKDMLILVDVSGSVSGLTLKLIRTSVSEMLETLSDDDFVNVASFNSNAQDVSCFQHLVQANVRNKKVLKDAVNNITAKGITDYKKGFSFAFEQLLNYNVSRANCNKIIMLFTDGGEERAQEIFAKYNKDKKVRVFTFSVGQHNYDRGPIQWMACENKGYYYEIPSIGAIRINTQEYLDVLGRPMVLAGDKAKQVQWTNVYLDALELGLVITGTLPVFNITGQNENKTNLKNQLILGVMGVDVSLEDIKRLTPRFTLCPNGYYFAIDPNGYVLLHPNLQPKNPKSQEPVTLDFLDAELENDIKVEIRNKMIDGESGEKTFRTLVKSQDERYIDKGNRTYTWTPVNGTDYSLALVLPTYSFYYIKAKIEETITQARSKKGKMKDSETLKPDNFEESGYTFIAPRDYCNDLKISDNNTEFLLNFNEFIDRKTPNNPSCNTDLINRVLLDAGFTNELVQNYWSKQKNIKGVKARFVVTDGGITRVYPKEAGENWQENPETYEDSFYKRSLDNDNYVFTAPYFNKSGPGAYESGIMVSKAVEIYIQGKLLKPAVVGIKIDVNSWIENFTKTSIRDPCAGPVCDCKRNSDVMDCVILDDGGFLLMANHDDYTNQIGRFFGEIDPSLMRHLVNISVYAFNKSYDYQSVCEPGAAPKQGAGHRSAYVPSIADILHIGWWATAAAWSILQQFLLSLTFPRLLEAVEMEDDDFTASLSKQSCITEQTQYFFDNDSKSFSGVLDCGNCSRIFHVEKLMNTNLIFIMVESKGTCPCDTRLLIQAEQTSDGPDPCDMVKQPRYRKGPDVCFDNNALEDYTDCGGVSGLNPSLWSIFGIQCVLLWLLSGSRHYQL

On to `CC[C@@H]1CCC(CN)(CC(=O)O)C1` (stereo not given in full), for which the IC50 in assay [1] turned out to be 53 nM.
On the same count and under the same terms, then `C[C@@H]1CCC(CN)(CC(=O)O)C1` (stereo not given in full), with 88 nM; and `CC[C@H]1CCC(CN)(CC(=O)O)C1` (stereo not given in full), with 706 nM.
Regarding `CC1(C)CCC(CN)(CC(=O)O)C1` (stereo not given), the IC50 in assay [1] worked out at 3180 nM.
For the compound `C[C@@H]1CC[C@@](CN)(CC(=O)O)C1`, in assay [1], the IC50 stood at 71 nM. In the assay on Rattus norvegicus [2], the outcome was Active. Besides, the minimal effective dose with Rattus norvegicus [3] worked out at 30 mg/kg.
For `C[C@@H]1CC[C@](CN)(CC(=O)O)C1`, in the assay with Rattus norvegicus [4], the result was inactive. Besides, in assay [1], the concentration for half-maximal inhibition (IC50) amounted to 30 nM. In the assay on Rattus norvegicus [5], the outcome was Active. The minimal effective dose in the assay with Rattus norvegicus [3] came to 3 mg/kg.
In the case of `CCC[C@@H]1CCC(CN)(CC(=O)O)C1` (stereo not given in full), in assay [1], the IC50 stood at 29 nM.
With `CC1CCC(CN)(CC(=O)O)C1` (mixture of isomers), the half-maximal inhibitory concentration (IC50) in assay [1] worked out at 82 nM.
Turning to `CC(C)(C)C1CCC(CN)(CC(=O)O)C1` (mixture of isomers), the IC50 in assay [1] was over 10000 nM.
The same measure, in the same setting: then `CCCC1CCC(CN)(CC(=O)O)C1` (mixture of isomers), with 69 nM.
Still for that read-out and setting: then `CC(C)CC1CCC(CN)(CC(=O)O)C1` (mixture of isomers), with 760 nM; and `CCC1CCC(CN)(CC(=O)O)C1` (mixture of isomers), with 55 nM; and `CCCCC1CCC(CN)(CC(=O)O)C1` (mixture of isomers), with 690 nM.
Take `NCC1(CC(=O)O)CCC(c2ccccc2)C1` (mixture of isomers): the IC50 in assay [1] turned out to be 5060 nM.
For `NCC1(CC(=O)O)CCC(Cc2ccccc2)C1` (mixture of isomers), the IC50 in assay [1] turned out to be 9280 nM.
The same measure, in the same setting: then `NCC1(CC(=O)O)CCC(CCc2ccccc2)C1` (mixture of isomers), with 6230 nM.
Still for that read-out and setting: then `CCC[C@H]1CCC(CN)(CC(=O)O)C1` (single isomer, unassigned), with 1200 nM.
Still for that read-out and setting: then `C[C@H]1CCC(CN)(CC(=O)O)C1` (single isomer, unassigned), with 1300 nM; and `NCC1(CC(=O)O)CCCC1` [GABABUTIN], with 420 nM.
On to `CC(C)C[C@H](CN)CC(=O)O` [PREGABALIN], for which the minimal effective dose in the assay on Rattus norvegicus [3] was 10 mg/kg.

As a reminder, the IC50 is the concentration at which inhibition is half-maximal.
